# From PubChem BioAssay
# NSD2 inh: inhibitors of human histone methyltransferase NSD2; O96028; NSD2 peptide methylation, AlphaScreen, 120 min; inhibition, % at 12.5 µM; actives 0.54% (n = 310,000); in the data active means inhibition above about 50%
# LEDGF integ inh: blocks HIV-1 LEDGF/p75-dependent DNA integration. TR-FRET IN-LEDGF/p75 DNA integration, Eu/Cy5. inhibition, % at 3.7 µM. actives 0.64% (n = 370,000). AID 743269;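 active means inhibition above the screen-wide mean plus 3 SD, cut at about 13% in these data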;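 further: signal is the Cy5 over europium emission ratio at 671 and 618 nm; 0% = plate median of compound wells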
# MBD2 DNA inh: inhibitors of human MBD2 binding to methylated oligonucleotide | inhibition, % at 4.4 µM | AID 686964 | actives 0.31% (n = 370,000) | Q9UBB5 | TR-FRET; in the data active means inhibition above about 13%
# TDP2 inh: TDP2 (human) inhibition, absorbance primary screen. O95551. recombinant TDP2, T5PNP hydrolysis, p-nitrophenol absorbance 415 nm. inhibition, % at 12.8 µM. actives 0.34% (n = 370,000);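 active means inhibition above the mean of all tested compounds plus 3 SD, set per campaign, cut at about 25% in these data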;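 further: 0% = DMSO with enzyme and 100% = buffer with substrate but no TDP2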
#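 Assay system: recombinant human TDP2 / Reagent: T5PNP substrate at 5 mM, a TopII-DNA adduct mimic / Measured by: epi absorbance from released p-nitrophenol / Evaluation: % inhibition relative to enzyme-containing and enzyme-free wells / Control set: enzyme-free and DMSO wells / Replicates: each compound tested once, singlicate / Schedule: enzyme reaction with compound for 2 h at 37 °C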
# UHRF1 binding: blocks human UHRF1 binding to methylated DNA; UHRF1 binding to methylated oligo, TR-FRET; inhibition, % at 4.4 µM; actives 0.75% (n = 370,000); in the data active means inhibition above about 21%;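 further: UHRF1 SRA domain binding a hemimethylated CpG hairpin DNA probe; 0% = median of test compound wells and 100% = reference inhibitor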
# Casp6 inh: caspase-6 (human) enzyme inhibition. purified caspase-6, Z-VEID-R110 cleavage fluorescence. inhibition, % at 12.5 µM. actives 0.53% (n = 350,000);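 active means mean inhibition across replicates at least about 35%, with every replicate also reaching that limit, limit read from the data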;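 further: 0% = median of neutral control wells and 100% = no fluorescence left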
# Target sequence (P55212 24-179 limits assumed): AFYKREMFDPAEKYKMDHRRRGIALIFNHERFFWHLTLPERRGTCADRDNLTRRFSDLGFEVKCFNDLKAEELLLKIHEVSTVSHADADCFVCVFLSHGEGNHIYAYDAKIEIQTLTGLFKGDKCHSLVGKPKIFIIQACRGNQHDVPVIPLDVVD
# Target sequence (P55212 194-293 limits assumed): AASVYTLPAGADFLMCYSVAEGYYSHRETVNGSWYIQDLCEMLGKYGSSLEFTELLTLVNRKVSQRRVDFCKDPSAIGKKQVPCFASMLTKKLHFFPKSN
# * hit, by the source's call; . = no result given. This is a sample that favours compounds with a hit; in the whole collection about 1.9% have one here.
SMILES,NSD2 inh,LEDGF integ inh,MBD2 DNA inh,TDP2 inh,UHRF1 binding,Casp6 inh
Cc1ccc(S(=O)(=O)N(C)C)cc1NC(=O)CCc1c[nH]c2ccccc12,4,4,5,-8,-2,2
C=C(CCC(=O)c1ccccc1)C(=O)c1ccccc1,4,4,3,1,4,61*
CCCCCCCC(=O)Nc1cc(C(=O)NCCC)ccc1N1CCC2(CC1)CC(c1ccccc1)=NO2,.,6,12,1,21*,-2
C[C@@H]1CN([C@@H](C)CO)C(=O)c2cc(C#CC3CCCCC3)cnc2O[C@@H]1CN(C)S(=O)(=O)c1ccc(F)cc1,.,3,11,-8,21*,4
Cc1ccc(/C(N)=N/OC(=O)c2cccc(F)c2)cc1,-4,2,0,14,-1,.
COc1ccc2c3c(n(C)c2c1)[C@H](CO)N(C(=O)C1CCOCC1)CC31CN(C(=O)C2CCOCC2)C1,.,.,.,.,.,1
Cc1noc(C)c1S(=O)(=O)Nc1ccc2c(c1)C(=O)N([C@H](C)CO)C[C@H](C)[C@H](CN(C)C(=O)Nc1ccc3c(c1)OCO3)OCCCC[C@@H](C)O2,.,.,.,.,.,-2
Cn1c(=O)[nH]c(=O)c2c1nc(CN1CCOCC1)n2Cc1ccccc1,-3,-5,10,-14,4,51*
Nc1nc2ncc(C(=O)c3cc(F)ccc3O)cc2s1,-2,-3,7,17,22*,-2
COC(=O)C[C@H]1C[C@@H]2c3cc(N(C)C)ccc3O[C@@H]2[C@@H](CO)O1,.,.,.,.,.,-3
CO[C@H]1CN(C)C(=O)c2cc(NC(C)=O)ccc2OC[C@@H](C)N(C(=O)c2cccnc2)C[C@@H]1C,.,.,.,.,.,-1
COCCNC(=O)C[C@@H]1C[C@H]2c3cc(NC(=O)COC)ccc3O[C@H]2[C@H](CO)O1,.,.,.,.,.,-2
CO[C@@H]1CN(C)C(=O)c2cc(NC(C)=O)ccc2OC[C@@H](C)N(CCc2ccccc2)C[C@H]1C,.,.,.,.,.,-2
N#Cc1ccc(-c2csc(NC(=O)c3ccc(N4C(=O)CCC4=O)cc3)n2)cc1,2,1,-4,13,-3,-1
O=C(COC(=O)/C=C/C(=O)N1CCN(c2ccccc2)CC1)NCc1ccc(F)cc1,-1,-4,-2,-6,64*,-2
COc1ccccc1-c1nnc(NC(=O)c2ccc(S(=O)(=O)N3CCOCC3)cc2)o1,0,3,1,1,-2,-1
COC(=O)C[C@@H]1C[C@H]2c3cc(NS(=O)(=O)c4ccc(F)cc4)ccc3O[C@H]2[C@H](CO)O1,.,.,.,.,.,1
COc1ccc(NC(=O)c2cc3ccccn3n2)cc1,.,4,-6,-7,30*,-2
CC1=NN(c2ccc(C(=O)O)cc2)C(=O)/C1=C\c1ccc(OC(=O)c2cccs2)cc1,24,3,2,24,3,52*
C[C@H](CO)N1C[C@H](C)[C@@H](CN(C)Cc2ccc(-c3ccccc3)cc2)Oc2ccc(NC(=O)Nc3cccc4ccccc34)cc2C1=O,.,.,.,.,.,-1
CN(C)CC(=O)N[C@H]1CC[C@@H](CCn2cc(C3CC3)nn2)O[C@@H]1CO,.,.,.,.,.,-3
Nc1ccc(S(=O)(=O)Nc2nc3ccccc3o2)cc1,6,5,0,-2,-1,62*
O=C(O)CNS(=O)(=O)c1ccc2c3c(cccc13)C(=O)N2,5,3,-5,11,1,32
O=C(O)C1=C2C(=O)Nc3cccc(c32)C2(C1)C(=O)Nc1ccccc12 (stereo not drawn),.,5,1,7,-3,60*
O=C(COC(=O)COc1ccccc1)Nc1ncc([N+](=O)[O-])s1,.,32*,2,-5,7,33
SMILES,NSD2 inh,LEDGF integ inh,MBD2 DNA inh,TDP2 inh,UHRF1 binding,Casp6 inh
CCCCN(CCCC)C(=O)/C=C/c1cccc([N+](=O)[O-])c1,6,1,5,2,21*,.
Cc1ccc2ccc(C)[n+](CCCS(=O)(=O)[O-])c2c1,46,-4,-3,4,1,6
O=c1nc2ccc(Cl)cn2c2ccc(S(=O)(=O)N3CCCCC3)cc12,-1,-9,-2,-10,1,92*
N=C1/C(=C\c2ccc(-c3cccc(C(=O)O)c3)o2)C(=O)N=C2SC=C(c3ccccc3)N12,.,12,4,8,14,50*
Cc1noc(C)c1S(=O)(=O)Nc1ccc2c(c1)C(=O)N([C@@H](C)CO)C[C@H](C)[C@@H](CN(C)CC1CCCCC1)OCCCC[C@H](C)O2,.,.,.,.,.,-1
Cc1cc(C)cc(NC(=O)Cc2ccc(S(=O)(=O)N3CCCC3)s2)c1,0,-1,1,-2,0,51*
COCc1c(C(=O)N/N=C/c2ccncc2)nnn1-c1nonc1N,-1,3,7,-6,1,-2
CCOC(=O)NC(=S)c1ccc[nH]1,4,1,-3,-9,23*,-1
CC(C)CNC(=O)CSc1nc2scc(-c3ccccc3)c2c(=O)[nH]1,-1,3,-3,-2,-4,-3
Cc1ccc([N+](=O)[O-])cc1NC(=O)/C=C/C(=O)O,-4,-9,-6,5,40*,5
CCCc1nc2ccc(Br)cn2c1Cc1cccc(Cl)c1,.,-2,8,2,21*,1
COC(=O)c1ccc2nc(-c3cccc(Br)c3)c(Cc3cccc(Cl)c3)n2c1,.,-1,6,2,13,-4
CN(C)c1cccc(N(C)C)c1CNC(=O)NC(=O)c1c(F)cccc1F,0,-1,1,-2,28*,8
O=C(COc1cccnc1[N+](=O)[O-])N1CCN(C(=O)c2ccco2)CC1,25,-6,4,-4,25*,-1
O=C1OC(c2ccccc2)=N/C1=C\C=C\c1ccccc1[N+](=O)[O-],-1,2,-6,4,-2,5
O=C(/C(=C(\[O-])c1ccccc1)[n+]1ccc2ccccc2c1)c1ccccc1,3,-2,-2,7,-8,.
C=C1CCC[C@]2(C)C[C@H]3OC(=O)C(CNCCN(C)C)[C@H]3CC12 (stereo partly drawn),1,2,-3,-10,0,-121
O=C(O)COc1ccc(/C=N/NC(=O)c2ccc(-c3csc(Nc4ccc(Cl)cc4)n3)cc2)cc1,0,-2,10,2,21*,20
CC(C)c1ccc(C(C(C(=O)c2ccccc2)N2CCOCC2)N2CCOCC2)cc1 (stereo not drawn),-3,-1,5,6,47*,3
Cc1noc(C)c1NC(=O)N(C)C[C@H]1OCCCC[C@@H](C)Oc2ccc(NC(=O)C3CCCCC3)cc2C(=O)N([C@H](C)CO)C[C@@H]1C,.,.,.,.,.,-1
CC(=O)c1sc(C(=O)O)c(-c2ccco2)c1-c1ccco1,37,7,2,-6,12,64*
CCOC(=O)C1(Cc2cccc(OC)c2)CCN(C/C=C/c2ccccc2)CC1,0,-2,3,-7,33*,3
Cc1c(C(=O)OCC(=O)NCCc2ccc(S(N)(=O)=O)cc2)oc2ccccc12,1,-1,3,5,37*,1
